Where two headings read alike, the source gives them in different places.
Assays:
[1] = ref unpublished data; cited from earlier work
[2] = Study 1 panel C: effect of a high-fat breakfast on single-dose pharmacokinetics; format: in vivo, human; conditions: single dose 10 mg
Summary of the method: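 Panel C had 8 subjects, 6 on 10 mg test compound and 2 on placebo, in a 2-period fixed sequence. Dosing was fasted in period 1 and after a standard high-fat breakfast (55.6 g fat, 55 g carbohydrate, 31.1 g protein) in period 2. Washout was at least 2 weeks. Plasma was assayed by LC/MS/MS (LLOQ 1.0 ng/mL). Log-transformed parameters were compared fed/fasted as GMR with 90% CI.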

[3] = ref unpublished data; cited from earlier work; remark: listed apart in the source
[4] = format: in vivo; conditions: male, human, plasma, po
Summary of the method: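 In an alternating-panel design (panels A and B), each panel had 6 active and 2 placebo subjects. Single oral doses of 0.5–400 mg were given after an overnight fast, with at least 2 weeks of washout. Blood went into K2EDTA and was spun at 1000–1300g, 4–10°C, for 10 min, then stored at –20°C. Plasma was extracted liquid-liquid with a stable-isotope internal standard and assayed by LC/MS/MS with turbo ionspray (range 1.0–1000 ng/mL). Parameters came from individual concentration-time curves at actual sampling times.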

plasma DPP-4 activity [5] = molecular target: T1, plasma DPP-4 activity (Homo sapiens, UniProt P27487); assay: PK/PD Emax model of DPP-4 inhibition vs omarigliptin plasma concentration; format: in vivo
plasma DPP-4 activity [6] = conditions: lean mice, 0.3 mg/kg dose; cited from earlier work
[7] = format: in vivo, human; conditions: for fe, fraction of dose excreted in urine: Day 15, 168-hour collection; for half-life / CL renal: male, human, oral; for half-life: plasma; for CL renal: urine and plasma
Summary of the method: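 Serial panels got 10, 25, 50 or 100 mg orally once weekly on days 1, 8 and 15, with 6 active and 2 placebo per panel. Plasma was assayed by LC/MS/MS (LLOQ 1.0 ng/mL). Urine was fortified with 0.2% Tween 20, protein-precipitated and assayed by LC/MS/MS (range 40.0–40,000 ng/mL). Ae is the sum of concentration × volume per interval, fe is Ae/dose and CLr is Ae/AUC. Accumulation is the day 15/day 1 GMR with 90% CI from a log-transformed mixed-effects model.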

[8] = PK/QTc relationship: linear mixed-effects model of QTcF vs plasma concentration; format: in vivo, human; conditions: Cmax of 10 μM
Summary of the method: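 In study 1, single rising oral doses ran from 0.5 to 400 mg under fasting. ECGs came from 5-lead cardiac telemetry and 12-lead recordings, paired with PK sampling. The averaged triplicate QTcF at each time point (dependent) was matched to plasma drug concentration (independent). These were fitted by a linear mixed-effects model with slope and intercept, and the slope was tested against zero. Prolongation was predicted from the fitted slope.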

[9] = rats and dogs; cited from earlier work
plasma DPP-4 activity [10] = molecular target: T1, plasma DPP-4 activity; assay: Study 1: inhibition of plasma DPP-4 activity after single doses; format: in vivo
Summary of the method: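 Healthy subjects got single oral doses of 0.5–400 mg or placebo. Blood went into EDTA tubes and was spun at 1700g for 10 min at 4°C, then stored at –20°C or below. Plasma was incubated with glycyl-prolyl-paranitroanilide, and absorbance increase at 390 nm was read from 4 to 14 min (LOQ 0.6 mOD/min). Inhibition is the % change from the period-1 predose baseline. The 168-h values came from a linear mixed-effects model (treatment fixed, subject random).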

[11] = Safety and tolerability in healthy subjects; format: in vivo, human; conditions: single and multiple doses
Summary of the method: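 Healthy adults got single rising oral doses or 3 once-weekly oral doses, versus placebo. Physical exams, vital signs and 12-lead ECGs (QTc, PR) were done before dosing, after dosing and at the poststudy visit. So were labs (hematology, serum chemistry including transaminases, urinalysis). Glucometer readings were taken often over 24 h after each single dose or the last multiple dose. Adverse experiences were graded for intensity, duration, seriousness, outcome and drug relation.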

active GLP-1 = assay: Study 2: weighted average augmentation; format: in vivo, human; conditions: healthy subjects (abstract)
Summary of the method: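 Once-weekly oral dosing ran days 1, 8 and 15 against placebo. On day 15, standard meals were given at 4 and 10 h post-dose, with the 4-h sample drawn before the meal. Plasma active GLP-1 (7-36 and 7-37 amides) was measured by electrochemiluminescent immunoassay. Capture was with an antibody to amino acid 7, and detection with antibodies to the C-terminal residues 36/37. WAA was taken through 2 h after each meal and analysed by ANOVA versus placebo.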

T1 sequence (P27487 39-766): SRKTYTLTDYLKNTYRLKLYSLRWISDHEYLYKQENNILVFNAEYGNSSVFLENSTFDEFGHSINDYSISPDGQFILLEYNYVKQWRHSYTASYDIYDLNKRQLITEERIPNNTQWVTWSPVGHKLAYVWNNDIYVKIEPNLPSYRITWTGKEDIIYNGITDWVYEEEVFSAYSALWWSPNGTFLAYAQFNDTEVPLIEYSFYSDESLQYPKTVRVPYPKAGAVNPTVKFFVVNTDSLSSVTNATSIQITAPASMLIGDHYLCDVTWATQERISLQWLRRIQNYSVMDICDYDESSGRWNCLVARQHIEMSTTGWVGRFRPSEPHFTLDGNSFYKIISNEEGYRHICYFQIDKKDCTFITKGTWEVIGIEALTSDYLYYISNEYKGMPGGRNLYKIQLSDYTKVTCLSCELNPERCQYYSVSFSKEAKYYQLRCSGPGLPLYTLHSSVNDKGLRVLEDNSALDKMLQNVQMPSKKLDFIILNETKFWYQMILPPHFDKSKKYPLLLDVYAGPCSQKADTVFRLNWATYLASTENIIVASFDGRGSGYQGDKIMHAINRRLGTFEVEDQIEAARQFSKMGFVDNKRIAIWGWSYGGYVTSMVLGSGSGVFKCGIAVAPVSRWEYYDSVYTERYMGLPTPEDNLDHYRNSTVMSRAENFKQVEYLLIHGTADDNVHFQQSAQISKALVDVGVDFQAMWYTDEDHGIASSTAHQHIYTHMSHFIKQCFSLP

difference in overall absorption in the presence and absence of a high-fat breakfast [2]: No difference | Tmax [4]: 0.75 to 4 h | Cmax ([4]; 0.5 mg): 0.0065 µM | Tmax ([4]; 0.5 mg): 0.75 h | AUC(0-inf) ([4]; 1.5 mg): 1.7 µM·h | Cmax ([4]; 1.5 mg): 0.0207 µM | Tmax ([4]; 1.5 mg): 1 h | AUC(0-inf) ([4]; 5 mg): 5.3 µM·h | Cmax ([4]; 5 mg): 0.0882 µM | Tmax ([4]; 5 mg): 2 h | AUC(0-inf) ([4]; 12.5 mg): 12 µM·h | Cmax ([4]; 12.5 mg): 0.219 µM | Tmax ([4]; 12.5 mg): 4 h | AUC(0-inf) ([4]; 25 mg): 22.5 µM·h | Cmax ([4]; 25 mg): 0.484 µM | Tmax ([4]; 25 mg): 0.75 h | AUC(0-inf) ([4]; 50 mg): 41.6 µM·h | Cmax ([4]; 50 mg): 0.904 µM | Tmax ([4]; 50 mg): 1.5 h | AUC(0-inf) ([4]; 100 mg): 86.9 µM·h | Cmax ([4]; 100 mg): 2.21 µM | Tmax ([4]; 100 mg): 0.75 h | AUC(0-inf) ([4]; 200 mg): 162 µM·h | Cmax ([4]; 200 mg): 3.85 µM | Tmax ([4]; 200 mg): 1.5 h | AUC(0-inf) ([4]; 400 mg): 335 µM·h | Cmax ([4]; 400 mg): 9.29 µM | Tmax ([4]; 400 mg): 1 h | Hill slope γ (plasma DPP-4 activity [5]; Emax model, single doses, SE 0.03): 1.1 | Emax (plasma DPP-4 activity [5]; read-out: Emax, maximum inhibition of plasma DPP-4 activity): 96.8% | fe, fraction of dose excreted in urine ([7]; 10 mg once weekly): 70.1 (14.1) % | fe, fraction of dose excreted in urine ([7]; 25 mg once weekly): 57.5 (15.7) % | fe, fraction of dose excreted in urine ([7]; 50 mg once weekly): 73.6 (4.3) % | fe, fraction of dose excreted in urine ([7]; 100 mg once weekly): 72.2 (7.7) % | steady state achieved following the second dosing ([7]; all treatments 10 to 100 mg once weekly): more than 80% | half-life ([7]; 10 mg): 83.2 h | half-life ([7]; 25 mg): 66.7 h | half-life ([7]; 50 mg): 48.3 h | half-life ([7]; 100 mg): 41.7 h | CL renal [7]: 26.7 to 35 mL/min | CL renal ([7]; 10 mg): 33.3 mL/min | CL renal ([7]; 25 mg): 26.7 mL/min | CL renal ([7]; 50 mg): 31.7 mL/min | CL renal ([7]; 100 mg): 35 mL/min | percentage inhibition of DPP-4 activity 168 hours postdose (point estimate) (plasma DPP-4 activity [10]; single dose 0.5 mg): 32.2% | percentage inhibition of DPP-4 activity 168 hours postdose (point estimate) (plasma DPP-4 activity [10]; single dose 400 mg): 96.7%
Compound: CS(=O)(=O)n1cc2c(n1)CN([C@H]1CO[C@H](c3cc(F)ccc3F)[C@@H](N)C1)C2 [omarigliptin]
permeability [1]: high | solubility [3]: high | inhibition of plasma DPP-4 activity (plasma DPP-4 activity [6]): ~85% | margin to the clinical dose of 25 mg [8]: ~20 fold | bioavailability [9]: nearly complete | tolerability ([11]; healthy adults): generally well tolerated | clinical or laboratory adverse experiences of hypoglycemia [11]: no reports | serious clinical or laboratory adverse experiences or discontinuation because of a clinical adverse experience [11]: No subject | increase in weighted average postprandial active GLP-1 (active GLP-1): ~2 fold
